pIC50: −log10 of the molar value.
Columns and labels:
[1] = Cytotoxicity against mouse +SA cells after 24 hrs by MTT assay; type: functional, cell-based; details: +SA cell
In short: (§1)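 Compounds dissolved in DMSO, conjugated overnight to 10% BSA at 37 °C, tested at 0–40 µM, final DMSO <0.1%. +SA cells seeded at 5 × 10⁴/well or CL-S1 at 1 × 10⁵/well (six wells/group), grown 3 days (~70% confluent), then treated 24 h. MTT 0.42 mg/mL, 4 h at 37 °C; crystals dissolved in isopropanol, read at 570 nm. Cell number from standard curve; IC50 by linear regression.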

[2] = Cytotoxicity against mouse CL-S1 cells assessed as cell viability after 24 hrs by MTT assay; type: cell-based; details: cl-s1, 24 h; in short: as §1
[3] = system: MDA-MB-231; assay: Antimigratory activity against human MDA-MB-231 at 5 uM after 24 hrs by wound-healing assay; type: functional; details: MDA-MB-231, 24 h
In short: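 MDA-MB-231 grown in RPMI 1640 with 10 mM HEPES, 4 mM L-glutamine, 10% FBS, 5% CO2, 37 °C. Confluent (>95%) monolayers scratched with pipette tip, washed with PBS, then given compound in DMSO at 5 µM (DMSO vehicle control), in triplicate. After 24 h under serum starvation, cells fixed and Diff Quick stained. Migrated cells counted in ≥3 random 400× fields, mean ± SEM.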

[4] = Chemical stability of the compound in phosphate buffer at pH 7.4 after 24 hrs by HPLC method relative to zero time concentration; type: physicochemical
In short: (§2)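 500 µg/mL compound dissolved in pH 7.4 phosphate buffer in amber vials and kept at 37 °C. Samples taken at 0, 0.5, 1, 2, 4, 6 and 24 h, mixed with equal volume methanol, analysed by HPLC with UV at 295 nm. Amount expressed relative to the zero-time concentration.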

[5] = Chemical stability of the compound in phosphate buffer at pH 7.4 after 1 hr by HPLC method relative to zero time concentration; type: physicochemical; details: pH 7.4, 1 h; in short: as §2
[6] = Stability of the compound in rat plasma after 24 hrs by HPLC method relative to zero time concentration; type: ADME, cell-free; details: read-out: Stability
In short: (§3)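 50 µg/mL compound dissolved in rat plasma in amber vials and incubated at 37 °C. Samples taken at 0, 0.5, 1, 2, 4, 6 and 24 h, mixed with 100 µL methanol, centrifuged 14,000 rpm for 10 min. Supernatant analysed by HPLC with UV at 295 nm, relative to zero-time concentration.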

[7] = Stability of the compound in rat plasma after 4 hrs by HPLC method relative to zero time concentration; type: ADME, cell-free; details: read-out: Stability; in short: as §3
[8] = Solubility of the compound in phosphate buffer at pH 7.4 after up to 24 hrs by HPLC method relative to alpha-tocotrienol; type: physicochemical; details: pH 7.4, 24 h
In short: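 About 5.6 mg compound added to 3 mL pH 7.4 phosphate buffer in amber vials and shaken at 25 °C for 24 h. Centrifuged 5000 rpm, 10 min; clear supernatant sampled at 0, 1, 2, 4, 6 and 24 h. Concentration determined by HPLC with UV at 295 nm.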

SMILES | pIC50 [1] | inhibition at 5 µM [3] | further results
CC(C)=CCC/C(C)=C/CC/C(C)=C/CC[C@]1(C)CCc2cc(OC(=O)c3cc(C(=O)O)ccc3C(=O)O)c(C)c(C)c2O1 | 5.84 |  | 
CC(C)=CCC/C(C)=C/CC/C(C)=C/CC[C@]1(C)CCc2cc(OC(=O)CC(C)CC(=O)O)c(C)c(C)c2O1 (stereo not given in full) | 4.72 |  | Activity [2]: Non-toxic
CC(C)=CCC/C(C)=C/CC/C(C)=C/CC[C@]1(C)CCc2cc(O)c(C)c(C)c2O1 [GAMMA-TOCOTRIENOL] | 5.40 |  | 
CC(=O)Oc1ccc(/C=C/C(=O)Oc2cc3c(c(C)c2C)O[C@](C)(CC/C=C(\C)CC/C=C(\C)CCC=C(C)C)CC3)cc1OC(C)=O | < 4.40 |  | Activity [2]: Non-toxic
CC(C)=CCC/C(C)=C/CC/C(C)=C/CC[C@]1(C)CCc2cc(OC(=O)c3ccc(C(=O)O)cc3C(=O)O)c(C)c(C)c2O1 | 6.21 |  | 
CC(C)=CCC/C(C)=C/CC/C(C)=C/CC[C@]1(C)CCc2cc(OC(=O)c3cc(C(=O)O)ccc3C(=O)O)cc(C)c2O1 | 5.82 | 50% | 
CC(C)=CCC/C(C)=C/CC/C(C)=C/CC[C@]1(C)CCc2cc(O)cc(C)c2O1 [DELTA-TOCOTRIENOL] | 5.52 |  | 
CC(C)=CCC/C(C)=C/CC/C(C)=C/CC[C@]1(C)CCc2cc(OC(=O)/C=C\C(=O)O)cc(C)c2O1 | 6.06 |  | 
CC(C)=CCC/C(C)=C/CC/C(C)=C/CC[C@]1(C)CCc2c(C)c(OC(=O)c3cc(C(=O)O)ccc3C(=O)O)c(C)c(C)c2O1 | 5.84 | 50% | 
CC(C)=CCC/C(C)=C/CC/C(C)=C/CC[C@]1(C)CCc2c(C)c(O)c(C)c(C)c2O1 [ALPHA-TOCOTRIENOL] | 5.30 |  | Stability ([4]; buffer, pH 7.4, 24 h): Unstable; Stability [5]: Unstable
CC(C)=CCC/C(C)=C/CC/C(C)=C/CC[C@]1(C)CCc2c(C)c(OC(=O)c3ccc(C(=O)O)cc3C(=O)O)c(C)c(C)c2O1 | 5.82 | 50% | 
CC(C)=CCC/C(C)=C/CC/C(C)=C/CC[C@]1(C)CCc2cc(OC(=O)/C=C\C(=O)O)c(C)c(C)c2O1 | 5.64 | 50% | 
CC(C)=CCC/C(C)=C/CC/C(C)=C/CC[C@]1(C)CCc2c(C)c(OC(=O)/C=C\C(=O)O)c(C)c(C)c2O1 | 6.28 | 50% | remaining at 24 h ([4]; phosphate buffer, pH 7.4, read-out: Stability): 100%; remaining at 24 h [6]: 43%; remaining at 4 h [7]: 81%; fold change (FC) [8]: 1000
CC(C)=CCC/C(C)=C/CC/C(C)=C/CC[C@]1(C)CCc2cc(OC(=O)c3ccccc3)c(C)c(C)c2O1 | 5.18 | 50% | Activity [2]: Non-toxic
CC(=O)Oc1cc(C(=O)Oc2cc3c(c(C)c2C)O[C@](C)(CC/C=C(\C)CC/C=C(\C)CCC=C(C)C)CC3)cc(OC(C)=O)c1OC(C)=O | 5.76 |  | 
